Measurements published in ChEMBL document CHEMBL1129419, “1-Aminocyclobutanecarboxylic acid derivatives as novel structural elements in bioactive peptides: application to tuftsin analogs” (J Med Chem, 1996).
Where a SMILES comes first, the peptide text is derived from it.

What was measured:
[1] = Plasma half life of compound reported; format: ADME, cell-free
How it was run: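 Peptide (0.5 mg) was incubated in 0.5 mL human serum at 37 °C. Aliquots were taken at 0-240 min, boiled at 90-95 °C for 5 min, diluted with water and centrifuged. Intact peptide was quantified by isocratic RP-HPLC at 220 nm, with peak area referenced to an internal serum peak and time 0 set at 100%. Half-life was read from the degradation time course.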

[2] = Compound was evaluated for the secretion of interleukin-6 (IL-6) by macrophages incubated in the presence of antigen Keyhole Limpet Hemocyanin (KLH) at concentration of 2 x 10E-8 M; format: functional
How it was run: (§1)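 Thioglycollate-elicited peritoneal macrophages from (BALB/c x C3H.eb)F1 mice (6-8 weeks), >90% pure, cultured at 10⁶/mL in DMEM for 48 h at 37 °C, 5% CO₂. Incubated 20 h in triplicate with KLH plus peptide (2 × 10^-7 to 2 × 10^-9 M). Pooled supernatants were assayed for IL-6 by B9 hybridoma proliferation ([³H]thymidine, 2-fold dilutions), giving arbitrary units with KLH alone set at 1000 units. Three experiments were averaged.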

[3] = Compound was evaluated for the secretion of interleukin-6 (IL-6) by macrophages incubated in the presence of antigen Keyhole Limpet Hemocyanin (KLH) at concentration of 2 x 10E-7 M; format: functional; how it was run: as §1
[4] = Compound was evaluated for the secretion of interleukin-6 (IL-6) by macrophages incubated in the presence of antigen Keyhole Limpet Hemocyanin (KLH) at concentration of 2 x 10E-9 M; format: functional; how it was run: as §1

C[C@@H](O)[C@H](N)C(=O)N[C@@H](CCCCN)C(=O)N1CCC[C@H]1C(=O)N[C@]1(C(=O)O)C[C@@H](CN=C(N)N)C1
half-life [1]: 11 min

C[C@@H](O)[C@H](N)C(=O)N[C@]1(C(=O)N2CCC[C@H]2C(=O)N[C@@H](CCCN=C(N)N)C(=O)O)C[C@@H](CN)C1
Secretion [2]: 54%
Secretion [3]: 68%

C[C@@H](O)[C@H](N)C(=O)NC1(C(=O)N2CCC[C@H]2C(=O)N[C@@H](CCCN=C(N)N)C(=O)O)CC(CCN)C1 (some centres undefined)
half-life [1]: 13 min

NCCCC[C@H](NC(=O)[C@]1(N)C[C@H](CO)C1)C(=O)N1CCC[C@H]1C(=O)N[C@@H](CCCN=C(N)N)C(=O)O
Secretion [2]: 29%
Secretion [3]: 125%

C[C@@H](O)[C@H](N)C(=O)N[C@@H](CCCCN)C(=O)N1CCC[C@H]1C(=O)N[C@@H](CCCN=C(N)N)C(=O)O (H-TKPR-OH)
Secretion [2]: 42%
Secretion [3]: 78%
Secretion [4]: 32%

C[C@@H]1CC[C@]1(NC(=O)[C@H](CCCCN)NC(=O)[C@@H](N)[C@@H](C)O)C(=O)N[C@@H](CCCNC(=N)N)C(=O)O (stereo in doubt; 27)
Secretion [3]: 30%

C[C@@H]1CC[C@]1(NC(=O)[C@H](CCCCN)NC(=O)[C@@H](N)[C@@H](C)O)C(=O)N[C@@H](CCCNC(=N)N)C(=O)O (stereo in doubt; 27a)
Secretion [2]: 95%
Secretion [3]: 141%
half-life [1]: 25 min

C[C@@H]1CC[C@]1(NC(=O)[C@H](CCCCN)NC(=O)[C@@H](N)[C@@H](C)O)C(=O)N[C@@H](CCCNC(=N)N)C(=O)O (stereo in doubt; 27b)
T1/2 [1]: 15 min
